Assay results taken from ChEMBL document CHEMBL4725285, “Amides as bioisosteres of triazole-based geranylgeranyl diphosphate synthase inhibitors” (Bioorg Med Chem, 2020).
Active and inactive are the calls of the source. No cut-off for these calls is given here.

Experiments:
[1] = molecular target: T1, Farnesyl pyrophosphate synthase (Homo sapiens, UniProt P14324); experiment: Inhibition of recombinant FDPS (unknown origin) using [14C] IPP and GPP as substrate preincubated for 10 mins followed by substrate addition and measured after 30 min by liquid scintillation counting method
T1 sequence (P14324 whole entry): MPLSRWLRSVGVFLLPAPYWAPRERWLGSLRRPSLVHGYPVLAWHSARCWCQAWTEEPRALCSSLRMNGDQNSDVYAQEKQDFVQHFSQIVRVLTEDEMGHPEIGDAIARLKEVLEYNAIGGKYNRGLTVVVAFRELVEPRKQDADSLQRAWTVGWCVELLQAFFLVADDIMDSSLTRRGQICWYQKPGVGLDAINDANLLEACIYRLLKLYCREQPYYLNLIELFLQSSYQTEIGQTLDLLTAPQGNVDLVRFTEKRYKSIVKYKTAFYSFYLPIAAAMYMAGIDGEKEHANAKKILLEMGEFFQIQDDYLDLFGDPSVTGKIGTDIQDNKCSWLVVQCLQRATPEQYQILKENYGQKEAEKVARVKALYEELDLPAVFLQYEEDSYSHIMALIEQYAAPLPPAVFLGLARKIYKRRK

[2] = molecular target: T2, Geranylgeranyl pyrophosphate synthase (Homo sapiens) (UniProt O95749); experiment: Inhibition of GGDPS in human RPMI-8226 cells assessed as lowest effective concentration required for increase in intracellular lambda chain level after 48 hrs by ELISA; format: cell-based
T2 sequence (whole entry): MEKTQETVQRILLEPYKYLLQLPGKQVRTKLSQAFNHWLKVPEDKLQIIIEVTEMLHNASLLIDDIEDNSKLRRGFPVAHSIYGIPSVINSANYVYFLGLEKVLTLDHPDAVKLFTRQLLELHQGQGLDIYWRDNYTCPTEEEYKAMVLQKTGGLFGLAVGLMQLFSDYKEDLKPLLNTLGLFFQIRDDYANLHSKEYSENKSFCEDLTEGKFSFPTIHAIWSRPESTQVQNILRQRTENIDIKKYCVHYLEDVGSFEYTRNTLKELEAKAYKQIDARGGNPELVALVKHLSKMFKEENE

Homo sapiens = species: Homo sapiens; experiment: Selectivity ratio of IC50 for FDPS (unknown origin) to IC50 for GGDPS (unknown origin)
[3] = molecular target: T2, Geranylgeranyl pyrophosphate synthase (Homo sapiens); experiment: Inhibition of GGDPS in human RPMI-8226 cells assessed as lowest effective concentration required to show unmodified Rap1a band after 48 hrs by immunoblot analysis; format: cell-based
Outline: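 RPMI-8226 myeloma cells exposed to drugs for 48 hrs, with lovastatin as positive control. Lysate protein quantified by BCA. Equal amounts run on SDS-PAGE, blotted to PVDF, and probed for H-Ras, Rap1a (antibody recognises only unmodified protein) and β-tubulin as loading control. Detection by HRP secondary antibodies and ECL.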

[4] = molecular target: T3, Geranylgeranyl pyrophosphate synthase (Homo sapiens, UniProt O95749); experiment: Inhibition of recombinant GGDPS (unknown origin) using [14C] IPP and FPP as substrate preincubated for 10 mins followed by substrate addition and measured after 30 min by liquid scintillation counting method
T3 sequence (O95749 whole entry): T2 sequence (whole entry)
Outline: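 Recombinant GGDPS used, run by a previously described method. Each compound tested in duplicate at multiple concentrations across three independent experiments. IC50 derived from concentration-response curves.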

Rattus norvegicus [5] = species: Rattus norvegicus; experiment: Inhibition of recombinant rat FTase expressed in Escherichia coli using dansyl-GCVLS peptide and farnesyl pyrophosphate as substrate at 100 uM after 1 hr by fluorescence microplate reader analysis relative to control
Outline: (§1)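 Recombinant FTase and GGTase I assayed with dansyl-GCVLS and dansyl-GCVLL peptides by a modified Temple et al. method. Fluorescence change followed over time on a microplate reader. Duplicates at multiple concentrations, up to 100 μM, in three independent experiments. IC50 taken from concentration-response curves.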

Rattus norvegicus [6] = species: Rattus norvegicus; experiment: Inhibition of recombinant rat GGtase-1 expressed in Escherichia coli using dansyl-GCVLS and geranylgeranyl pyrophosphate as substrate at 100 uM after 2 hrs by fluorescence microplate reader analysis relative to control; outline: as §1
Rattus norvegicus [7] = species: Rattus norvegicus; experiment: Inhibition of recombinant rat GGtase-1 expressed in Escherichia coli using dansyl-GCVLS and geranylgeranyl pyrophosphate as substrate after 2 hrs by fluorescence microplate reader analysis; outline: as §1

SMILES | IC50 [1] | LED [2] | Ratio IC50 (Homo sapiens) | LED [3] | IC50 [4] | inhibition (Rattus norvegicus [5]) | inhibition (Rattus norvegicus [6]) | inhibition (Rattus norvegicus [7])
CC(C)=CCCC(=O)NCCC(P(=O)(O)O)P(=O)(O)O | 44.4 µM | 50 µM | 3.1 | 50 µM | 14.4 µM | – | – | –
CC(C)=CCC/C(C)=C/CCC(=O)NCCC(P(=O)(O)O)P(=O)(O)O | 14.3 µM | 1 µM | 17.9 | 1 µM | 0.8 µM | inactive | inactive | –
CC(C)=CCC/C(C)=C\C(=O)NCCC(P(=O)(O)O)P(=O)(O)O | – | 50 µM | – | 50 µM | – | < 30% | – | –
CC(C)=CCC/C(C)=C\CC(=O)NCCC(P(=O)(O)O)P(=O)(O)O | 7.8 µM | 5 µM | 2.1 | 5 µM | 3.7 µM | inactive | inactive | –
CC(C)=CCC[C@H](C)CC(=O)NCCC(P(=O)(O)O)P(=O)(O)O | 27.8 µM | 50 µM | 5.1 | 50 µM | 5.4 µM | inactive | inactive | –
CC(C)=CCC/C(C)=C/C(=O)NCCC(P(=O)(O)O)P(=O)(O)O | – | 5 µM | – | 5 µM | – | – | – | inactive
CC(C)=CCC[C@@H](C)CC(=O)NCCC(P(=O)(O)O)P(=O)(O)O | 48.5 µM | 5 µM | 14.3 | 5 µM | 3.4 µM | inactive | inactive | –
CC(C)=CCC/C(C)=C\CCC(=O)NCCC(P(=O)(O)O)P(=O)(O)O | 31.7 µM | 0.5 µM | 28.8 | 0.5 µM | 1.1 µM | inactive | inactive | –
CC(C)=CCC/C(C)=C\CCn1cc(CC(P(=O)(O)O)P(=O)(O)O)nn1 | 33.3 µM | 0.03 µM | 445 | 0.03 µM | – | – | – | –
CC(C)=CCC/C(C)=C/C(=O)NCCC(P(=O)(O)O)P(=O)(O)O (mixture of isomers) | – | 10 µM | – | 10 µM | – | – | – | –
